Experimental findings from ChEMBL document CHEMBL4837209, “Synthesis and BK channel-opening activity of 2-amino-1,3-thiazole derivatives” (Bioorg Med Chem Lett, 2021) are described below.

The structures appear in SMILES notation. Active and inactive are the calls of the source. The rule behind the calls is not given here.

The target in test [1] is Calcium-activated potassium channel subunit alpha-1 (Homo sapiens) (UniProt Q12791). As to the kind of experiment: Opening of BK channel in human AD293 cells assessed as relative fluorescence unit at 5 uM by cell-based fluorescence assay relative to control. In outline:
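FluxOR Tl⁺-flux assay in AD-293 cells expressing hyperactive mutant BK channels (G803D/N806K). Each fluorescence trace was normalized to its own basal level to give RFU. ΔRFU with compound at 5 μM was expressed versus the drug-free control. DMSO served as negative control and CTBIC at a fixed concentration as positive control. Values are means of at least three separate measurements.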

The target in test [2] is Calcium-activated potassium channel subunit alpha-1 (Rattus norvegicus) (UniProt Q62976). As to the kind of experiment: […] of rat BK calcium channel expressed in Xenopus laevis oocytes assessed as G-V shift toward more negative voltage at 10 uM at -80 to 200 mV by patch clamp assay. It is filed as cell-based. Particulars: Oocyte. The method, boiled down: (§1)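 Rat BK α-subunit (Slo1) expressed in Xenopus laevis oocytes. Currents were recorded by gigaohm-seal patch clamp in the outside-out configuration. Macroscopic currents were evoked by voltage pulses from -80 to 200 mV, with and without compound. Student t-test was used.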

Test [3] has the same target. As to the kind of experiment: […] of rat BK calcium channel expressed in Xenopus laevis oocytes assessed as increase in inward current tail at 10 uM at -80 to 200 mV by patch clamp assay. Particulars: Oocyte. It counts as cell-based. The method, boiled down:
as §1
(In patch-clamp work, channel activity is measured electrically.)

Test [4] shares this target. As to the kind of experiment: […] of rat BK calcium channel expressed in Xenopus laevis oocytes assessed as V1/2 at 10 uM at -80 to 200 mV by patch clamp assay. It counts as cell-based. The note with it: Oocyte. In outline:
as §1

For test [5] the target is unchanged. As to the kind of experiment: […] of rat BK calcium channel expressed in Xenopus laevis oocytes assessed as maximum conductance at 10 uM at -80 to 200 mV by patch clamp assay relative to control. It is filed as cell-based. Particulars: Oocyte. The method, boiled down:
as §1

Test [6] shares this target. As to the kind of experiment: […] of rat BK calcium channel expressed in Xenopus laevis oocytes assessed as increase in outward current tail at 10 uM at -80 to 200 mV by patch clamp assay. It is filed as cell-based. Particulars: Oocyte. The method, boiled down: as §1
Test [7] deals with Calcium-activated potassium channel subunit alpha-1 (Homo sapiens) (UniProt Q12791). As to the kind of experiment: Opening of BK channel in human AD293 cells assessed as relative fluorescence unit by cell-based fluorescence assay. Particulars: dose 1-30 µM.
Test [8] has the same target. As to the kind of experiment: […] of BK calcium channel in human AD293 cells assessed as relative fluorescence unit at 1 to 30 uM in presence of 1 uM paxilline by cell-based fluorescence assay. The note with it: dose 1-30 µM. In outline: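 FluxOR Tl⁺-flux fluorescence in AD-293 cells expressing G803D/N806K mutant BK channels. Compounds were tested at 1–30 μM, alone and co-applied with 1 μM paxilline to confirm the BK dependence of the signal. Signals were normalized to the basal level of each trace. Student t-test was used.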

Chain of Calcium-activated potassium channel subunit alpha-1 (Homo sapiens) (Q12791 whole entry): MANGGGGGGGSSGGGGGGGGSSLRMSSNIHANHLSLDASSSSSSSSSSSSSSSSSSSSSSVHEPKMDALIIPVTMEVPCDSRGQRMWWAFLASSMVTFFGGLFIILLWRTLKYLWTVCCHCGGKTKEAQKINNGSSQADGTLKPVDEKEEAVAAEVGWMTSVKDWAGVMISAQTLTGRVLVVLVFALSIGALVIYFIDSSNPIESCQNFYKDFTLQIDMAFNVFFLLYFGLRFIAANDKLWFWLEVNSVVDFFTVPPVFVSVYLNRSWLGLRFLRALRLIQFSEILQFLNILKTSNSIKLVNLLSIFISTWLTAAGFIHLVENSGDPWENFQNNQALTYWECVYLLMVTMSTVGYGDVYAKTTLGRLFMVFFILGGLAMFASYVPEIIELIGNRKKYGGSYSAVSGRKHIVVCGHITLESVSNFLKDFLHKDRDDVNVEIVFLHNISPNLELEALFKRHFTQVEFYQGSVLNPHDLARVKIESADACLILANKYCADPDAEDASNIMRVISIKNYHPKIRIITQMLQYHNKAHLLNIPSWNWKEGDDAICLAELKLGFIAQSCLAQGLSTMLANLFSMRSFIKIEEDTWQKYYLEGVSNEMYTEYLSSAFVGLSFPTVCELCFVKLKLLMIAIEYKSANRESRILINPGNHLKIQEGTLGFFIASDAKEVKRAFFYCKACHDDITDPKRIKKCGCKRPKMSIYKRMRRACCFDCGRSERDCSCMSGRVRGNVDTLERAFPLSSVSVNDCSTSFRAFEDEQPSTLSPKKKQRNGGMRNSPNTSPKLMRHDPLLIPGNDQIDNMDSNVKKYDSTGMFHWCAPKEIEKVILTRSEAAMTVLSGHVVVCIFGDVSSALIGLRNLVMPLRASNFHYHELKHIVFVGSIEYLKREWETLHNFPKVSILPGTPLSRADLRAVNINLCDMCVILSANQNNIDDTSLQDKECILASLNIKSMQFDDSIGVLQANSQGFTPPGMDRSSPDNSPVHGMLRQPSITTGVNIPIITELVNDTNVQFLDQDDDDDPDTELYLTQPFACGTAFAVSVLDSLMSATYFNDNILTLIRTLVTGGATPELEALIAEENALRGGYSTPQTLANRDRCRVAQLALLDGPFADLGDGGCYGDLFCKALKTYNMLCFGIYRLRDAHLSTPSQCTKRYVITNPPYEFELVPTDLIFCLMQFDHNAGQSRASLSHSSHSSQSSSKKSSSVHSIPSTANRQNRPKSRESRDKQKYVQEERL
Chain of Calcium-activated potassium channel subunit alpha-1 (Rattus norvegicus) (Q62976 whole entry): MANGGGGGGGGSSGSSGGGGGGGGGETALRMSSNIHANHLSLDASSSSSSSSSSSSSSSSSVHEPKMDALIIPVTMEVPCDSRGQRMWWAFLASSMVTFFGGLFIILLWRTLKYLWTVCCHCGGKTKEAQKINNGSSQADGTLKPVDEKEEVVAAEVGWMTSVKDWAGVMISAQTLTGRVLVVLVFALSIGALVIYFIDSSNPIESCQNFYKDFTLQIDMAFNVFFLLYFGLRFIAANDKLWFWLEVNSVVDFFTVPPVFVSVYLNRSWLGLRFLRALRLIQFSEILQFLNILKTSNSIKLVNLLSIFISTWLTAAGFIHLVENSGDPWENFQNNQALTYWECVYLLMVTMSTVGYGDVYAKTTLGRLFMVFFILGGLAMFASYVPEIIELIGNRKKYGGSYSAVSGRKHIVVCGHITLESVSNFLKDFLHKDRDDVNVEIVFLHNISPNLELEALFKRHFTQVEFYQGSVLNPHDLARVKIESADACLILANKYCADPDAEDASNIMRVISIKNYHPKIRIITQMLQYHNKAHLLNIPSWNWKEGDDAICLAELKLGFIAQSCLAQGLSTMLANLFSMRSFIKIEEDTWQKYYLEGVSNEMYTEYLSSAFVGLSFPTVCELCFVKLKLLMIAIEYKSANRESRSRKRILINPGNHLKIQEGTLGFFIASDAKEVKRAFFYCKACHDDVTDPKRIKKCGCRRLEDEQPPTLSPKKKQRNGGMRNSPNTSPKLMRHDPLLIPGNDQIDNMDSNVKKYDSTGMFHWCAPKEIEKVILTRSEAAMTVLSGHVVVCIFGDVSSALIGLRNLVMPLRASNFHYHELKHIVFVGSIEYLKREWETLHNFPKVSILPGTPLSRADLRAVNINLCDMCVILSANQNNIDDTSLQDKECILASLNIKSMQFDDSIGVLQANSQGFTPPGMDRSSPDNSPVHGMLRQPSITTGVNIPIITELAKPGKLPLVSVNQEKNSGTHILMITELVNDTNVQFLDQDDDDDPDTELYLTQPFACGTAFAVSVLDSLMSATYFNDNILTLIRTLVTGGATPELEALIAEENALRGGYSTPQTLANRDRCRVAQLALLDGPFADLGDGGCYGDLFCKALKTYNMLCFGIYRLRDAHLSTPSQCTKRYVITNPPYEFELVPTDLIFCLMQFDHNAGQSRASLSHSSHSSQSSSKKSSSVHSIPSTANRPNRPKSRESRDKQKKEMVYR

As for `Cc1ccc(Cc2cnc(N)s2)cc1`, in test [1], the RFU was 1.11.
On the same count and under the same terms, under `COc1cc(Cc2cnc(N)s2)cc(C(F)(F)F)c1` stands 0.97; under `Nc1ncc(Cc2cccc(Br)c2)s1`, 1.37.
The same measure, in the same setting: in the case of `Nc1ncc(Cc2ccccc2C(F)(F)F)s1` it was 1.07.
Take `COc1ccc(Cc2cnc(N)s2)cc1`: the RFU in test [1] was determined as 1.02.
On the same count and under the same terms, in the case of `CC(=O)Nc1ncc(Cc2ccc(Br)cc2)s1` it was 1.14.
Still for that read-out and setting: in the case of `Cc1ccccc1Cc1cnc(N)s1` it was 1.37.
Turning to `Nc1ncc(Cc2ccc(C(F)(F)F)cc2)s1`, the outcome in test [2], in test [3] and in test [6] was Active. Also, in test [4], the V1/2 was determined as 24.5 mV. The fold change (FC) in test [5] stood at 1.3. Besides, the RFU in test [1] is 2.1. In addition, the inhibition entry in test [7] was “Dose-Dependent Effect”. The inhibition result in test [8] was “Active”.
Consider `Nc1ncc(Cc2ccc([N+](=O)[O-])cc2)s1`, for which the RFU in test [1] was 0.94.
Still for that read-out and setting: in the case of `N#Cc1cccc(Cc2cnc(N)s2)c1` it was 1; in that of `Nc1ncc(C(=O)c2ccc(C(F)(F)F)cc2)s1`, 1.08; in that of `Nc1ncc(Cc2cccc(Cl)c2)s1`, 1.51.
Same read-out and setting: under `Nc1ncc(Cc2ccc(Cl)cc2)s1` stands 1.59.
On the same count and under the same terms, under `Nc1ncc(C(=O)c2ccc(Br)cc2)s1` stands 0.94.
Turning to `Nc1ncc(Cc2ccccc2Br)s1`, the outcome in test [2], in test [3] and in test [6] was Active. Besides, the V1/2 in test [4] is 23.4 mV. Besides, the fold change (FC) in test [5] was found to be 1.4. In test [1], the RFU amounted to 2.67. Further, the inhibition result in test [7] was “Dose-Dependent Effect”. The inhibition result in test [8] is “Active”.
Consider `Nc1ncc(Cc2ccccc2Cl)s1`, for which the RFU in test [1] was 1.13.
On the same count and under the same terms, in the case of `Nc1ncc(Cc2cccc(C(F)(F)F)c2)s1` it was 1.22.
Same read-out and setting: under `O=C(O)c1ccc(Cl)c2c1[nH]c1c3ccc(C(F)(F)F)cc3oc12` stands 3.3.
Same read-out and setting: under `Nc1ncc(Cc2ccc(Br)cc2)s1` stands 1.85; under `COc1ccccc1Cc1cnc(N)s1`, 0.94; under `Cc1cccc(Cc2cnc(N)s2)c1`, 1.27.
With `COc1cccc(Cc2cnc(N)s2)c1`, the RFU in test [1] stood at 1.02.
Same read-out and setting: in the case of `N#Cc1ccccc1Cc1cnc(N)s1` it was 1.06; in that of `Nc1ncc(Cc2ccncc2)s1`, 1.11; in that of `O=C(CCl)Nc1ncc(Cc2ccc(Br)cc2)s1`, 0.94.
The same measure, in the same setting: under `Nc1ncc(Cc2cccnc2)s1` stands 1.08; under `N#Cc1ccc(Cc2cnc(N)s2)cc1`, 1.21.
